Results from article PMC6358270 (Toxicological Sciences, 2018).
“Also recorded” adds a separate entry of the source. Like-named read-outs stand apart in the source and are kept apart here.

Assays:
[1] = molecular target: human BSEP ABC transporter (Homo sapiens, UniProt O95342); test: BSEP vesicular transport inhibition Ki determination assay; assay type: biochemical
Summary of the method: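 Inside-out membrane vesicles expressing BSEP. Transporter-specific taurocholate accumulation was measured across a range of test compound concentrations.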

human NTCP = molecular target: T1, human NTCP (Homo sapiens, UniProt Q14973); test: NTCP uptake transporter inhibition Ki determination in CHO cells; assay type: cell-based; details: based on alpha >> 1, increasing Km, nearly constant Vmax
T1 sequence (Q14973 1-349): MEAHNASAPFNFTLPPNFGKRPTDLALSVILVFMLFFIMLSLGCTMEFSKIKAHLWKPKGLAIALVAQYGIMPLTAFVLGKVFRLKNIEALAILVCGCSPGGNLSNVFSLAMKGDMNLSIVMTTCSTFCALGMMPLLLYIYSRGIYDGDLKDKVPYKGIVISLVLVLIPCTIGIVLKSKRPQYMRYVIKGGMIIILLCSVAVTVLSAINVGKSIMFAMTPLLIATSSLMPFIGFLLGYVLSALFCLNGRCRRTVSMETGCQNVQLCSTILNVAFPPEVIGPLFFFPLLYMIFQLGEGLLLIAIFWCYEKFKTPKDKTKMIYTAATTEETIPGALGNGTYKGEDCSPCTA

HepG2 cells [2] = test: In vitro ROS assay; assay type: cell-based, human; details: nominal media concentrations up to 200 μM, 1 h or 24 h
TAK-875-treated patients = details: cited from earlier work; for patients with ALT elevations > 3× ULN: clinical
[3] = tested on: primary human hepatocytes; details: ref Wolenski et al., 2017; cited from earlier work
HepG2 cells [4] = details: ref Otieno et al., 2018, cited from earlier work; for effect on OCR / basal respiration: HepG2 cells
[5] = ref Wolenski et al., 2017; cited from earlier work
[6] = rat; ref unpublished data; cited from earlier work
patients with T2D = details: Phase II clinical trials, ref Kaku et al., 2015; cited from earlier work

human BSEP ABC transporter, sequence (O95342 whole entry): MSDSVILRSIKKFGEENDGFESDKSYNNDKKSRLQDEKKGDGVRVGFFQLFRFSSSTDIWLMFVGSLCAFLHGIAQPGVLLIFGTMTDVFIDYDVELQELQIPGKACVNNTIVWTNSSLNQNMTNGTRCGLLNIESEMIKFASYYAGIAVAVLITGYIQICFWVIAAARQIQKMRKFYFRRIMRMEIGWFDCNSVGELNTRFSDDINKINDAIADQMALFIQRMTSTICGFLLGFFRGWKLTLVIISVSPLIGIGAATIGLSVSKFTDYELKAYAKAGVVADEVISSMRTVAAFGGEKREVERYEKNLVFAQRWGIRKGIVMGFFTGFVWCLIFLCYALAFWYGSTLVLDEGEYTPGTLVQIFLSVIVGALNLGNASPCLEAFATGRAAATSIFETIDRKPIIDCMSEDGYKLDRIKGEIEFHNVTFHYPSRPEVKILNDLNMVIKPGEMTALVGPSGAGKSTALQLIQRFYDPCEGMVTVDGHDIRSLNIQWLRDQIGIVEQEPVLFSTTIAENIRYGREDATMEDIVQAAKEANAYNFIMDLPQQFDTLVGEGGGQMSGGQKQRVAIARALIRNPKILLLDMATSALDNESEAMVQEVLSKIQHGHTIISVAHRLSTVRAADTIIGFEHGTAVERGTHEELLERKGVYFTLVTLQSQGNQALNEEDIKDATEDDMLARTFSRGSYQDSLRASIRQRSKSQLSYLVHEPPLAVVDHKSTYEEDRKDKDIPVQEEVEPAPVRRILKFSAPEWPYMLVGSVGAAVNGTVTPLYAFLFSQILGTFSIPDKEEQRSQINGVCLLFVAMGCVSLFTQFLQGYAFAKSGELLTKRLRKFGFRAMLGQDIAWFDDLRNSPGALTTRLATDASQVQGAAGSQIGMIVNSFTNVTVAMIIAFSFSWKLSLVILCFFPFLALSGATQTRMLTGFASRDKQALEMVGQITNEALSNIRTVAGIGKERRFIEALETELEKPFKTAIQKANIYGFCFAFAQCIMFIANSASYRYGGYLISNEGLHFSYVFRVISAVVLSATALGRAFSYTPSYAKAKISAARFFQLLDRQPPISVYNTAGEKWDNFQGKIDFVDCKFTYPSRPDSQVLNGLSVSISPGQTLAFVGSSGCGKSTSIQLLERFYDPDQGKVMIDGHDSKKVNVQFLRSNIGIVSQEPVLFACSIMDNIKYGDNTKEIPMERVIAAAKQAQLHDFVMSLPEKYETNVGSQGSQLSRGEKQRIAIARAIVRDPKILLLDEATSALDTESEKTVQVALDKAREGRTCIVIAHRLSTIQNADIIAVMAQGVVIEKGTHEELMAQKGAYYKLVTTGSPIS

mode of NTCP inhibition (human NTCP) | ROS production / oxidative stress (DHE fluorescence) (HepG2 cells [2]) | SMILES | Ki [1] [µM] | mode of BSEP inhibition ([1]; based on alpha value, Km and Vmax trends) | BSEP alpha constant for inhibition ([1]; mixed-type inhibition model) | cases of serious liver injury, incidence (TAK-875-treated patients; clinical trials, ref Marcinak et al., 2018) [%] | patients with ALT elevations > 3× ULN (TAK-875-treated patients; daily doses of 200 mg, ref unpublished data) [%] | patients with ALT elevations > 3× ULN (TAK-875-treated patients; daily doses ranging from 25 to 50 mg, ref Marcinak et al., 2018) [%] | cases of serious liver injury (TAK-875-treated patients; in 9139 TAK-875-treated patients, ref Marcinak et al., 2018) [cases] | effect on oxygen consumption rate (OCR) [3] | effect on OCR / basal respiration (HepG2 cells [4]) | compound-induced oxidative stress [5] | concentration in liver versus plasma [6] | effect on blood glucose levels and HbA1c (patients with T2D) | effects on mitochondria (HepG2 cells [4])
competitive | not observed | Cc1cc(OCCCS(C)(=O)=O)cc(C)c1-c1cccc(COc2ccc3c(c2)OC[C@H]3CC(=O)O)c1 [TAK-875, fasiglifam] | 17.2 | mixed | 2.172 | 0.03 | 4.0 | 2.8 | 3 | reduce the oxygen consumption rate (OCR) in a dose-dependent manner | dose-dependent reduction in OCR | no evidence of compound-induced oxidative stress was detected; also recorded: not found to be inducers of oxidative stress | roughly equivalent | lowered blood glucose levels and glycated hemoglobin (HbA1c) | –
– | – | Cc1cc(OCCCS(C)(=O)=O)cc(C)c1-c1cccc(COc2ccc3c(c2)OC[C@H]3CC(=O)O[C@@H]2O[C@H](C(=O)O)[C@@H](O)[C@H](O)[C@H]2O)c1 [TAK-875-Glu] | – | – | – | – | – | – | – | reduce the oxygen consumption rate (OCR) in a dose-dependent manner | no effect on basal respiration | no evidence of compound-induced oxidative stress was detected; also recorded: not found to be inducers of oxidative stress | – | – | negligible effects on mitochondria
